Experiments:
Assay type in all cases: toxicity, cell-based
U2OS [1] = assay: Multiplex assay against U2OS; details: human
Outline: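 Four dyes were applied at seeding to live cells: Hoechst33342, BioTracker Green Microtubule Cytoskeleton Dye, MitoTracker Red and Annexin V Alexa Fluor 680. Imaging after compound addition used a CQ1 microscope at 37°C and 5% CO2. CellPathfinder machine-learning gating then sorted cells into Hoechst high-intensity objects or normal cells, normal cells into healthy, pyknosed or fragmented nuclei, and pyknosed cells into mitotic or apoptotic, with tubulin, mitochondrial-mass and membrane-permeability phenotypes given as per cents of healthy-nucleus cells.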

HEK-293T = assay: Incucyte cell viability with HEK293T; details: human, 10 µM, compound concentration 10 uM; note: filed as whole numbers so only -1 and 0 and 1 occur
Fibroblast = assay: Incucyte cell viability with human fibroblast; details: 10 µM, compound concentration 10 uM; note: filed as whole numbers so only -1 and 0 and 1 occur
U2OS [2] = assay: Incucyte cell viability with U2OS; details: human, 10 µM, compound concentration 10 uM; note: filed as whole numbers so only -1 and 0 and 1 occur
[3] = 12 h, 1 µM, compound concentration 1 uM, replicate 1
[4] = 12 h, 1 µM, compound concentration 1 uM, replicate 2
[5] = 12 h, 10 µM, compound concentration 10 uM, replicate 1
[6] = 12 h, 10 µM, compound concentration 10 uM, replicate 2
[7] = 24 h, 1 µM, compound concentration 1 uM, replicate 1
[8] = 24 h, 1 µM, compound concentration 1 uM, replicate 2
[9] = 24 h, 10 µM, compound concentration 10 uM, replicate 1
[10] = 24 h, 10 µM, compound concentration 10 uM, replicate 2
[11] = 48 h, 1 µM, compound concentration 1 uM, replicate 1
[12] = 48 h, 1 µM, compound concentration 1 uM, replicate 2
[13] = 48 h, 10 µM, compound concentration 10 uM, replicate 1
[14] = 48 h, 10 µM, compound concentration 10 uM, replicate 2
[15] = 0 h, replicate number 1, timepoint 0 hours
[16] = 12 h, replicate number 1, timepoint 12 hours
[17] = 18 h, replicate number 1, timepoint 18 hours
[18] = 24 h, replicate number 1, timepoint 24 hours
[19] = 6 h, replicate number 2, timepoint 6 hours

## CC(C)N1CCC(C)(C)c2cc(C#Cc3ccc(C(=O)O)cc3)ccc21
U2OS [1]; [3]
  Population Apoptotic (%): 30%
  Population Healthy Nuclei (%): 74%
  Population Hoechst High Intensity Objects (%): 12%
  Population Membrane Permeable-Phenotype (%): 3%
  Population Mitochondria Different-Phenotype (%): 4%
  Population Mitotic Cells (%): 70%
  Population Normal (%): 88%
  Population Pyknosed Nuclei (%): 9%
  Population Tubulin-Different-Phenotype (%): 21%
  Total Cell Count: 125
U2OS [1]; [4]
  Population Apoptotic (%): 20%
  Population Fragmented Nuclei (%): 16%
  Population Healthy Nuclei (%): 75%
  Population Hoechst High Intensity Objects (%): 13%
  Population Membrane Permeable-Phenotype (%): 6%
  Population Mitochondria Different-Phenotype (%): 15%
  Population Mitotic Cells (%): 80%
  Population Normal (%): 86%
  Population Pyknosed Nuclei (%): 8%
  Population Tubulin-Different-Phenotype (%): 20%
  Total Cell Count: 69
U2OS [1]; [5]
  Population Apoptotic (%): 60%
  Population Fragmented Nuclei (%): 52%
  Population Healthy Nuclei (%): 43%
  Population Hoechst High Intensity Objects (%): 54%
  Population Membrane Permeable-Phenotype (%): 8%
  Population Mitochondria Different-Phenotype (%): 8%
  Population Mitotic Cells (%): 40%
  Population Normal (%): 45%
  Population Pyknosed Nuclei (%): 4%
  Population Tubulin-Different-Phenotype (%): 13%
  Total Cell Count: 542
U2OS [1]; [6]
  Population Apoptotic (%): 0%
  Population Fragmented Nuclei (%): 55%
  Population Healthy Nuclei (%): 44%
  Population Hoechst High Intensity Objects (%): 71%
  Population Membrane Permeable-Phenotype (%): 4%
  Population Mitochondria Different-Phenotype (%): 14%
  Population Mitotic Cells (%): 0%
  Population Normal (%): 28%
  Population Pyknosed Nuclei (%): 0%
  Population Tubulin-Different-Phenotype (%): 28%
  Total Cell Count: 327
U2OS [1]; [7]
  Population Apoptotic (%): 54%
  Population Fragmented Nuclei (%): 11%
  Population Healthy Nuclei (%): 80%
  Population Hoechst High Intensity Objects (%): 7%
  Population Membrane Permeable-Phenotype (%): 1%
  Population Mitochondria Different-Phenotype (%): 5%
  Population Mitotic Cells (%): 45%
  Population Normal (%): 92%
  Population Pyknosed Nuclei (%): 7%
  Population Tubulin-Different-Phenotype (%): 12%
  Total Cell Count: 156
U2OS [1]; [8]
  Population Apoptotic (%): 50%
  Population Fragmented Nuclei (%): 18%
  Population Healthy Nuclei (%): 76%
  Population Hoechst High Intensity Objects (%): 4%
  Population Membrane Permeable-Phenotype (%): 3%
  Population Mitochondria Different-Phenotype (%): 10%
  Population Mitotic Cells (%): 50%
  Population Normal (%): 95%
  Population Pyknosed Nuclei (%): 5%
  Population Tubulin-Different-Phenotype (%): 18%
  Total Cell Count: 81
U2OS [1]; [9]
  Population Apoptotic (%): 70%
  Population Fragmented Nuclei (%): 47%
  Population Healthy Nuclei (%): 49%
  Population Hoechst High Intensity Objects (%): 48%
  Population Membrane Permeable-Phenotype (%): 4%
  Population Mitochondria Different-Phenotype (%): 6%
  Population Mitotic Cells (%): 30%
  Population Normal (%): 51%
  Population Pyknosed Nuclei (%): 3%
  Population Tubulin-Different-Phenotype (%): 14%
  Total Cell Count: 566
U2OS [1]; [10]
  Population Apoptotic (%): 100%
  Population Fragmented Nuclei (%): 49%
  Population Healthy Nuclei (%): 47%
  Population Hoechst High Intensity Objects (%): 66%
  Population Membrane Permeable-Phenotype (%): 3%
  Population Mitochondria Different-Phenotype (%): 3%
  Population Mitotic Cells (%): 0%
  Population Normal (%): 33%
  Population Pyknosed Nuclei (%): 2%
  Population Tubulin-Different-Phenotype (%): 26%
  Total Cell Count: 352
U2OS [1]; [11]
  Population Apoptotic (%): 25%
  Population Fragmented Nuclei (%): 6%
  Population Healthy Nuclei (%): 90%
  Population Membrane Permeable-Phenotype (%): 3%
  Population Mitochondria Different-Phenotype (%): 5%
  Population Mitotic Cells (%): 75%
  Population Pyknosed Nuclei (%): 3%
  Population Tubulin-Different-Phenotype (%): 17%
  Total Cell Count: 245
U2OS [1]; [12]
  Population Apoptotic (%): 33%
  Population Fragmented Nuclei (%): 14%
  Population Healthy Nuclei (%): 83%
  Population Hoechst High Intensity Objects (%): 6%
  Population Membrane Permeable-Phenotype (%): 4%
  Population Mitochondria Different-Phenotype (%): 9%
  Population Mitotic Cells (%): 66%
  Population Normal (%): 93%
  Population Pyknosed Nuclei (%): 2%
  Population Tubulin-Different-Phenotype (%): 20%
  Total Cell Count: 122
U2OS [1]; [13]
  Population Apoptotic (%): 30%
  Population Fragmented Nuclei (%): 38%
  Population Healthy Nuclei (%): 57%
  Population Hoechst High Intensity Objects (%): 38%
  Population Membrane Permeable-Phenotype (%): 1%
  Population Mitochondria Different-Phenotype (%): 10%
  Population Mitotic Cells (%): 69%
  Population Normal (%): 61%
  Population Pyknosed Nuclei (%): 3%
  Population Tubulin-Different-Phenotype (%): 12%
  Total Cell Count: 653
U2OS [1]; [14]
  Population Apoptotic (%): 100%
  Population Fragmented Nuclei (%): 44%
  Population Healthy Nuclei (%): 55%
  Population Hoechst High Intensity Objects (%): 57%
  Population Membrane Permeable-Phenotype (%): 2%
  Population Mitochondria Different-Phenotype (%): 8%
  Population Mitotic Cells (%): 0%
  Population Normal (%): 42%
  Population Pyknosed Nuclei (%): 0%
  Population Tubulin-Different-Phenotype (%): 28%
  Total Cell Count: 411
HEK-293T; [15]
  Growth Rate: 1
HEK-293T; 0 h, replicate number 2, timepoint 0 hours
  Growth Rate: 0
HEK-293T; 6 h, replicate number 1, timepoint 6 hours
  Growth Rate: 1
HEK-293T; [16]
  Growth Rate: 0
HEK-293T; [17]
  Growth Rate: 0
HEK-293T; [18]
  Growth Rate: 0
Fibroblast; [15]
  Growth Rate: 0
Fibroblast; [19]
  Growth Rate: 0
Fibroblast; [16]
  Growth Rate: 0
Fibroblast; 12 h, replicate number 2, timepoint 12 hours
  Growth Rate: 1
Fibroblast; [17]
  Growth Rate: 0
Fibroblast; [18]
  Growth Rate: 0
U2OS [2]; [15]
  Growth Rate: 0
U2OS [2]; [19]
  Growth Rate: 0
U2OS [2]; [16]
  Growth Rate: 1
U2OS [2]; [17]
  Growth Rate: 1
U2OS [2]; [18]
  Growth Rate: 1
